From ChEMBL document CHEMBL1949512, “RO4383596, an orally active KDR, FGFR, and PDGFR inhibitor: synthesis and biological evaluation” (Bioorg Med Chem, 2005)

Key:
[1] = Tmax in Wistar rat at 50 mg/kg, po; format: ADME, organism-based; set-up: dose 50 mg/kg, route oral; conditions: in vivo
Procedure, shortened: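 Wistar rats, single oral dose 50 mg/kg as suspension in 2% Klucel LF, 0.1% Tween 80 in water, 5 mL/kg. Jugular catheter blood at 5, 15, 30 min and 1, 3, 6, 12, 24, 48 h; EDTA plasma, LC-MS/MS. Tmax taken from concentration–time profiles; individual-animal parameters averaged.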

Mus musculus [2] = experiment: Antiangiogenic activity in C57/BL6 mouse cornea assessed as inhibition of bFGF-induced angiogenesis at 50 mg/kg, po bid for 5 days by corneal pocket assay relative to control; format: functional; conditions: 120 h
Procedure, shortened: (§1)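 bFGF-impregnated pellets were implanted in corneas of female C57/BL6 mice aged 5–7 weeks. Oral dosing twice daily began the same day for 5 days. The neovascularized area was quantitated against vehicle-treated animals (2% Klucel LF, 0.1% Tween 80 in water).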

[3] = AUC in C57/BL6 mouse at 25 mg/kg, po bid for 5 days; format: ADME, organism-based; set-up: dose 25 mg/kg, route oral; conditions: plasma
Procedure, shortened: (§2)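 Female C57/BL6 mice were dosed orally twice daily for 5 days with a suspension in 2% Klucel LF/0.1% Tween 80 in water. Six mice per dose were split into two subgroups of three, each sampled at alternate time points. Retro-orbital blood was taken at 0, 1, 4 and 8 h post-dose into EDTA, and plasma was analysed by LC-MS/MS. Parameters come from mean concentrations; AUC0–8h by linear trapezoidal rule; Cmax and Tmax as observed.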

[4] = Oral bioavailability in Wistar rat at 50 mg/kg; format: ADME, organism-based; conditions: in vivo
Procedure, shortened: (§3)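 Wistar rats received one dose, either iv 5 mg/kg via femoral arterial catheter (2% DMA/10% PEG400/88% of 40% HPBCD) or po 50 mg/kg (2% Klucel LF/0.1% Tween 80). Blood came from an implanted jugular catheter, up to 24 h (iv) or 48 h (po), into EDTA. Plasma LC-MS/MS; individual non-compartmental parameters were averaged.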

[5] = AUC in […] mouse at 100 mg/kg, po; format: ADME, organism-based; set-up: dose 100 mg/kg, route oral; conditions: plasma
Procedure, shortened: (§4)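 A separate group of female mice received one 100 mg/kg oral dose. Median PK parameters were calculated for that cohort.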

[6] = Tmax in C57/BL6 mouse at 100 mg/kg, po bid for 5 days; format: ADME, organism-based; set-up: dose 100 mg/kg, route oral; conditions: in vivo; procedure, shortened: as §2
RKO = experiment: Antiproliferative activity against human RKO cells
[7] = Volume of distribution at steady state in athymic nude mouse at 10 mg/kg, iv; format: ADME, organism-based; set-up: dose 10 mg/kg, route intravenous; conditions: in vivo, read-out: Vdss
Procedure, shortened: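 Athymic nude mice given single 10 mg/kg iv dose in 2% DMA, 10% PEG400, 88% of 40% HPBCD in water, 0.2 mL. Blood at 1, 5, 15, 30 min and 1, 2, 4, 8, 16, 24 h; EDTA plasma, LC-MS/MS. Composite Vdss by non-compartmental analysis.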

HUVEC [8] = experiment: Antiangiogenic activity in HUVEC assessed as inhibition of bFGF-induced cell proliferation; conditions: Homo sapiens
[9] = Half life in athymic nude mouse at 10 mg/kg, iv; format: ADME, organism-based; set-up: dose 10 mg/kg, route intravenous; conditions: in vivo
Procedure, shortened: (§5)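 Athymic nude mice received one dose, either iv 10 mg/kg in 2% DMA/10% PEG400/88% of 40% HPBCD in water, or po 50 mg/kg in 2% Klucel LF/0.1% Tween 80. Retro-orbital or terminal cardiac blood was drawn from 1 min (iv) or 5 min (po) to 24 h into EDTA. Plasma was analysed by LC-MS/MS. Composite parameters were obtained by non-compartmental analysis, with AUC extrapolated to infinity.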

Mus musculus [10] = experiment: Antiangiogenic activity in C57/BL6 mouse cornea assessed as inhibition of VEGF-induced angiogenesis at 25 mg/kg, po bid for 7 days by corneal pocket assay relative to control; format: functional; conditions: 168 h
Procedure, shortened: (§6)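 VEGF-impregnated pellets were implanted in corneas of female C57/BL6 mice aged 5–7 weeks. Oral twice-daily dosing started the same day and ran 7 days. The area of vascularization was then quantitated relative to animals given vehicle (2% Klucel LF, 0.1% Tween 80 in water).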

[11] = molecular target: T1, Serine/threonine-protein kinase Sgk1 (Homo sapiens, UniProt O00141); experiment: Inhibition of SGK
T1 sequence (O00141 whole entry): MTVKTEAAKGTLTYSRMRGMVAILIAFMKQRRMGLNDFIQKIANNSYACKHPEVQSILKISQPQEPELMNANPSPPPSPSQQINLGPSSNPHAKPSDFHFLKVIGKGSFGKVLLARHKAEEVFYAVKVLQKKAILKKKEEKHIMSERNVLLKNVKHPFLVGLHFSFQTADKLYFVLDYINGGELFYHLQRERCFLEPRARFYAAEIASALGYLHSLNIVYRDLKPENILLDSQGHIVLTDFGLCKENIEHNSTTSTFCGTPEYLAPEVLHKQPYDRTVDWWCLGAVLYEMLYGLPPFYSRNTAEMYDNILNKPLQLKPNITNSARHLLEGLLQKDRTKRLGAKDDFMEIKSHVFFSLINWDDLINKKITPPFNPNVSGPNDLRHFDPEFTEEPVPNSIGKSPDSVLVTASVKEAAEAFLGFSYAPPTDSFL

[12] = Cmax in athymic nude mouse at 50 mg/kg, po; format: ADME, organism-based; set-up: dose 50 mg/kg, route oral; conditions: in vivo; procedure, shortened: as §5
[13] = molecular target: Platelet-derived growth factor receptor (Homo sapiens, UniProt P09619+P16234); experiment: Inhibition of human recombinant His-tagged intracellular domain of PDGFR using biotin-EEEEYFELV as substrate by HTRF assay
[14] = molecular target: Vascular endothelial growth factor receptor 2 (Homo sapiens, UniProt P35968); experiment: Inhibition of human recombinant EE-tagged intracellular domain of KDR using biotin-EEEEYFELVAKKKK as substrate by HTRF assay
[15] = Tmax in […] mouse at 100 mg/kg, po; format: ADME, organism-based; set-up: dose 100 mg/kg, route oral; conditions: in vivo; procedure, shortened: as §4
[16] = Half life in Wistar rat at 5 mg/kg, iv; format: ADME, organism-based; set-up: dose 5 mg/kg, route intravenous; conditions: in vivo; procedure, shortened: as §3
Mus musculus [17] = experiment: Antiangiogenic activity in C57/BL6 mouse cornea assessed as inhibition of bFGF-induced angiogenesis at 25 mg/kg, po bid for 5 days by corneal pocket assay relative to control; format: functional; conditions: 120 h; procedure, shortened: as §1
[18] = AUC in Wistar rat at 5 mg/kg, iv; format: ADME, organism-based; set-up: dose 5 mg/kg, route intravenous; conditions: plasma; procedure, shortened: as §3
HUVEC [19] = experiment: Antiangiogenic activity in HUVEC assessed as inhibition of VEGF-induced cell proliferation; conditions: Homo sapiens
[20] = Cmax in […] mouse at 100 mg/kg, po; format: ADME, organism-based; set-up: dose 100 mg/kg, route oral; conditions: in vivo; procedure, shortened: as §4
[21] = Tmax in C57/BL6 mouse at 25 mg/kg, po bid for 5 days; format: ADME, organism-based; set-up: dose 25 mg/kg, route oral; conditions: in vivo; procedure, shortened: as §2
[22] = AUC in athymic nude mouse at 10 mg/kg, iv; format: ADME, organism-based; set-up: dose 10 mg/kg, route intravenous; conditions: plasma; procedure, shortened: as §5
Mus musculus [23] = experiment: Antiangiogenic activity in C57/BL6 mouse cornea assessed as inhibition of VEGF-induced angiogenesis at 50 mg/kg, po bid for 7 days by corneal pocket assay relative to control; format: functional; conditions: 168 h; procedure, shortened: as §6
[24] = molecular target: Cyclin-dependent kinase 1/cyclin B1 (Homo sapiens, UniProt P06493); experiment: Inhibition of CDK1/cyclin B by IMAP assay; format: protein-complex assay
Procedure, shortened: (§7)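 IMAP fluorescence-polarization assay, in which phosphorylated fluorescent peptide substrates bind immobilized metal beads. Reactions ran at ATP three times Km.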

Mus musculus [25] = experiment: Antiangiogenic activity in C57/BL6 mouse cornea assessed as inhibition of VEGF-induced angiogenesis at 100 mg/kg, po bid for 7 days by corneal pocket assay relative to control; format: functional; conditions: 168 h; procedure, shortened: as §6
[26] = molecular target: Protein kinase C alpha type (Homo sapiens, UniProt P17252); experiment: Inhibition of PKCalpha by IMAP assay; procedure, shortened: as §7

Sequence of Vascular endothelial growth factor receptor 2 (P35968 whole entry, the tested form may be a part): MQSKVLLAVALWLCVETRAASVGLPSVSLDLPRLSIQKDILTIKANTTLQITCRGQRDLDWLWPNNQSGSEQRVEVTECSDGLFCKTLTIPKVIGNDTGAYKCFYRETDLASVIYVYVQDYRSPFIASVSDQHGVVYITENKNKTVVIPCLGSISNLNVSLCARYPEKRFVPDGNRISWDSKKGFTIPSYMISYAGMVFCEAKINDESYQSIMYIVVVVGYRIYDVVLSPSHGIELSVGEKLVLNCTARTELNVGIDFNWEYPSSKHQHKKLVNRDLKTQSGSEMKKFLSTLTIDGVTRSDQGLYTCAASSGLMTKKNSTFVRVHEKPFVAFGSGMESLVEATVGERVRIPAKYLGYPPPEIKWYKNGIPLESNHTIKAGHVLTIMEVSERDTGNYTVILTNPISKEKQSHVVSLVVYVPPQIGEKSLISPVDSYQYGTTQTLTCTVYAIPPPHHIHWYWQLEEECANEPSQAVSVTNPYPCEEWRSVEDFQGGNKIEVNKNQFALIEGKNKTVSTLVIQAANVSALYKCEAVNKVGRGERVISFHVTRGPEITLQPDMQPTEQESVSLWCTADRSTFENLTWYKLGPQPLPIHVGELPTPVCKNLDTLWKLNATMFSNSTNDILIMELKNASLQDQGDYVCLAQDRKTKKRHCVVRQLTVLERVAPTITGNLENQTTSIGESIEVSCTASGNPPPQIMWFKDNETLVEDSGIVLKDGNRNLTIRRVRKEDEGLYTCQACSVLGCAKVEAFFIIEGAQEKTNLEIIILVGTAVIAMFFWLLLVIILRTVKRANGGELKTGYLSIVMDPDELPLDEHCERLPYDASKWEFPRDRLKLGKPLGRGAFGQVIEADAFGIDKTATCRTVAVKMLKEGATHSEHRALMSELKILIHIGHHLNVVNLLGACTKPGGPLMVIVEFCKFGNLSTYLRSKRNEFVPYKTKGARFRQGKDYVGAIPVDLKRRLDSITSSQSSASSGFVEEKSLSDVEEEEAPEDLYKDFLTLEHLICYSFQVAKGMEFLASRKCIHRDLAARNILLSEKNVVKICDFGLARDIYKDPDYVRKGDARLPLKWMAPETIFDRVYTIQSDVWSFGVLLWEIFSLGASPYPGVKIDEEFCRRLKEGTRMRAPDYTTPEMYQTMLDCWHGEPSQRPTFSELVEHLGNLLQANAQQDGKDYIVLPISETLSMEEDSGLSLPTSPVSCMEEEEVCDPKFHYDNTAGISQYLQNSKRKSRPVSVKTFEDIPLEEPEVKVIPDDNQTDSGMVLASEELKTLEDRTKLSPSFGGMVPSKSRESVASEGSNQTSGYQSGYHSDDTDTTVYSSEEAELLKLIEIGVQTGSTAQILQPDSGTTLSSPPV
Sequence of Cyclin-dependent kinase 1/cyclin B1 (P06493 whole entry): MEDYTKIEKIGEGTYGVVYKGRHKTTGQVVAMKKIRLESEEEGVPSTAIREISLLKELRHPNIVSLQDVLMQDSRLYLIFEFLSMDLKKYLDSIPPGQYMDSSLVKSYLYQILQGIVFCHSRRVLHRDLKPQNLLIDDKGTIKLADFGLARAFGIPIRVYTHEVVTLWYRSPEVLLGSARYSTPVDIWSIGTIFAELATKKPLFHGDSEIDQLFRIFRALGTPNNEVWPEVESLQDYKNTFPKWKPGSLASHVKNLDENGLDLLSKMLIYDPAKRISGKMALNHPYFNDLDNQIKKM
Sequence of Cyclin-dependent kinase 1/cyclin B1 (P14635 whole entry, further chain): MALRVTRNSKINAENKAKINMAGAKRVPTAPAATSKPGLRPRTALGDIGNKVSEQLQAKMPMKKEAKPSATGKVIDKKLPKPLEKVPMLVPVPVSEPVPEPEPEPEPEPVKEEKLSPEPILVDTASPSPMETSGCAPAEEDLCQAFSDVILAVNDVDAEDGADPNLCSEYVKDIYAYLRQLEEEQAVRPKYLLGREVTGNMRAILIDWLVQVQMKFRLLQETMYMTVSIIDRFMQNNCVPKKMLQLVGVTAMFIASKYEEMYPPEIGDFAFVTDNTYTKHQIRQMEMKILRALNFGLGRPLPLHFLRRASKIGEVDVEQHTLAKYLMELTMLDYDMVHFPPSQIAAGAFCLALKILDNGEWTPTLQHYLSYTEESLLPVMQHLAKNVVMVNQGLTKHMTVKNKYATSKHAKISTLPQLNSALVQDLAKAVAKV

COc1ccc(N2Cc3cnc(Nc4ccccc4)nc3N([C@@H]3CC[C@@H](O)C3)C2=O)cc1 (racemic)
Tmax [1]: 5.3 h | inhibition in vivo at 50 mg/kg (Mus musculus [2]): 80% | AUC at 120 h [3]: 30000 ng·h/mL | bioavailability [4]: 65% | AUC [5]: 146000 ng·h/mL | Tmax [6]: 0.5 h | IC50 (RKO): 2300 nM | Vd [7]: 1.9 L/kg | IC50 (HUVEC [8]): 150 nM | half-life [9]: 3 h | inhibition in vivo at 25 mg/kg (Mus musculus [10]): 81% | IC50 [11]: > 125000 nM | Cmax [12]: 16500 ng/mL | IC50 [13]: 33 nM | IC50 [14]: 44 nM | Tmax [15]: 0.5 h | half-life [16]: 6 h | inhibition in vivo at 25 mg/kg (Mus musculus [17]): 72% | AUC [18]: 4010 ng·h/mL | IC50 (HUVEC [19]): 68 nM | Cmax [20]: 37600 ng/mL | Tmax [21]: 0.5 h | AUC [22]: 11100 ng·h/mL | inhibition in vivo at 50 mg/kg (Mus musculus [23]): 91% | IC50 [24]: > 125000 nM | inhibition in vivo at 100 mg/kg (Mus musculus [25]): 99% | IC50 [26]: > 125000 nM
